Measured values from article PMC11019407 (RSC Advances, 2024).
≈ marks a conversion by molar mass, not a printed value.

Tests used:
[1] = tested on: C. albicans, T. mentagrophytes, T. rubrum, and M. gypseum; assay: Antifungal activity, paper disk diffusion, statements over all fungi; format: cell-based; settings: all fungus
Summary of the method: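 Fungi (C. albicans, T. mentagrophytes, T. rubrum, M. gypseum) were swabbed onto Potato Dextrose Agar plates. Inocula were prepared in LB broth for 24 h at 37 °C. 6 mm paper disks were loaded with 30 μL of test compound at 3.125–300 μM. Fluconazole (1 mg mL−1) was the standard.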

[2] = tested on: E. coli, P. aeruginosa, MRSA, S. faecalis; assay: Antibacterial activity, paper disk diffusion, statements over several bacteria; format: cell-based; settings: for inhibition in words: printed as E. coli, P. aeruginosa, and MRSA in the antifungal section
Summary of the method: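 Bacteria (E. coli, P. aeruginosa, S. faecalis, MRSA) were grown in LB broth for 24 h at 37 °C, then swabbed evenly onto Mueller–Hinton agar. 6 mm paper disks received 30 μL of test compound at 3.125–300 μM. Ampicillin (1 mg mL−1) was the standard.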

[3] = tested on: NO production in RAW264.7 cells; assay: Inhibition of NO production in LPS-stimulated RAW264.7 cells; format: cell-based; settings: Mus musculus, RAW264.7, read-out: IC50 of NO inhibition
Summary of the method: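 RAW 264.7 cells were grown in DMEM with 2 mM L-glutamine, 10 mM HEPES, 1 mM sodium pyruvate and 10% FBS. Cells were seeded at 2 × 10^5 per well and incubated 3 days at 37 °C, 5% CO2. Nitric oxide was quantified with Griess reagent, L-NMMA served as positive control, and IC50 was reported.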

α-glucosidase enzyme = α-glucosidase enzyme (Saccharomyces cerevisiae, UniProt P53341); assay: Alpha-glucosidase inhibition; format: biochemical
α-glucosidase enzyme, sequence (P53341 whole entry): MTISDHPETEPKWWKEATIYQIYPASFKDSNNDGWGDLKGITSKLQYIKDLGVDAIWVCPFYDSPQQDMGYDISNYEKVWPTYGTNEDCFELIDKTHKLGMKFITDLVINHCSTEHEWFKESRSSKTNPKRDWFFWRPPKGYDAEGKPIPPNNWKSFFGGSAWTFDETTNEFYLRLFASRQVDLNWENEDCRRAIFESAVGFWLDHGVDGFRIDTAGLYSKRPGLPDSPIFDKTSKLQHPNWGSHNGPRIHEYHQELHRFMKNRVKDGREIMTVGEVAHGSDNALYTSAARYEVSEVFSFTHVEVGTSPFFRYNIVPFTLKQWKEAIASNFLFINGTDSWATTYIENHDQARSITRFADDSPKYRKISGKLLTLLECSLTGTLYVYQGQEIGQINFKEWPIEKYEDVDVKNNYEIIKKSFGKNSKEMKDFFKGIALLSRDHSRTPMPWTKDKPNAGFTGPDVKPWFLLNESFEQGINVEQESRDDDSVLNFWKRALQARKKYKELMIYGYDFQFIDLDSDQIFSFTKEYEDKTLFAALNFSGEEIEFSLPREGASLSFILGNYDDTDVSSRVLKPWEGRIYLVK

SMILES	IC50 [3] [µM]	antifungal inhibition in words [1]	also measured
C[C@@H]1CC[C@]2(C(=O)O)CC[C@]3(C)C(=CC[C@@H]4[C@@]5(C)CC[C@H](O)[C@@](C)(CO)[C@@H]5CC[C@]43C)[C@@H]2[C@]1(C)O [Compound 9, rotundic acid]	–	weak inhibitions or inactive	–
CC1(C)S[C@@H]2[C@H](NC(=O)[C@H](N)c3ccccc3)C(=O)N2[C@H]1C(=O)O [ampicillin, reference compound]	–	–	MIC ([2]; read-out: MIC values against four bacteria): 3.12 to 6.25 µM (≈ 1.09 to 2.18 µg/mL)
O=C(O)c1c[nH]c2ccccc12 [Compound 6, indole-3-carboxylic acid]	–	–	inhibition in words [2]: weak inhibitions or inactive
COC(=O)C1=CO[C@@H](O[C@@H]2O[C@H](CO)[C@@H](O)[C@H](O)[C@H]2O)[C@H]2[C@@H]1[C@H](O)C[C@]2(C)OC(C)=O [Compound 3, barlerin]	–	weak inhibitions or inactive	–
[H]/N=C(/NC)NCCC[C@H](N)C(=O)O [L-NMMA, reference compound]	41.3	–	–
C[C@@H]1O[C@@H](O[C@@H]2[C@@H](O)[C@H](OCCc3ccc(O)c(O)c3)O[C@H](CO)[C@H]2OC(=O)/C=C/c2ccc(O)c(O)c2)[C@H](O)[C@H](O)[C@H]1O [Compound 12, verbacoside]	–	weak inhibitions or inactive	IC50 (α-glucosidase enzyme): 42.4 µM

Further lines, with some results ahead:

IC50 [3] [µM]	SMILES	antifungal inhibition in words [1]	also measured
18.2 ± 0.7	C[C@H]1[C@H](C)CC[C@]2(C(=O)O)CC[C@]3(C)C(=CC[C@@H]4[C@@]5(C)CC[C@H](O)C(C)(C)[C@@H]5CC[C@]43C)[C@H]12 [Compound 7, ursolic acid]	–	inhibition in words [2]: weak inhibitions or inactive
25.9 ± 3.32	C[C@]1(OC(=O)/C=C/c2ccccc2)C[C@@H](O)[C@]2(O)C=CO[C@@H](O[C@@H]3O[C@H](CO)[C@@H](O)[C@H](O)[C@H]3O)[C@@H]21 [Compound 4, harpagoside]	weak inhibitions or inactive	–
